pEC50: −log10 of the molar value.
Assays:
Cavia porcellus [1] = organism: Cavia porcellus; details: 10 nM
Cavia porcellus [2] = organism: Cavia porcellus; test: Inhibition of CaCl2-induced contraction in potassium-depolarized guinea pig ileal smooth muscle at 10 uM; type: functional
In short: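 Guinea-pig ileum segments (2.5 cm) in high-K+ (45 mM KCl), Ca-free Krebs at 37 °C, gassed 95% O2/5% CO2, 1.5 g resting tension, isometric recording. CaCl2 raised bath Ca to 2.5 mM to give a sustained contracture. Compound at 1×10^-5 M in 0.5% DMSO/water added once contraction stabilised. Nifedipine 1×10^-8 M was the positive control. Mean ± SEM, n = animals.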

[3] = Inhibition of CaCl2-induced contraction in potassium depolarized-guinea pig ileal smooth muscle; type: functional, Cavia porcellus

SMILES | inhibition (Cavia porcellus [2]) | pEC50 [3] | other results
COC(=O)C1=C(C)NC(C)=C(C(=O)OC)C1c1ccccc1[N+](=O)[O-] |  |  | inhibition (Cavia porcellus [1]): 48.1%
C=CCN(C1=CC(=O)c2ccccc21)C1CCc2ccccc21 (racemic) | 20.9% |  | 
CC(=O)N(C1=CC(=O)c2ccccc21)C1CCc2ccccc21 (racemic) | 18.3% |  | 
O=C1C=C(NC2CCc3ccccc32)c2ccccc21 (racemic) | 30% |  | 
Cc1c(O)c2c(c(C)c1CCO)C(=O)C(C)(C)C2 [ONITIN] |  | 4.00 | 
Cc1c(O)c2c(c(C)c1CCO)C(=O)C(C)(O)C2 (stereo unspecified) [ONITISIN] |  | 2.70 | 

— ChEMBL document CHEMBL1144674, “Synthesis and pharmacological activity of aminoindanone dimers and related compounds” (Bioorg Med Chem, 2008)
